From PubChem BioAssay AID1885 (Broad Institute, 2009)
The whole screen tested about 300,000 compounds, of which about 4,400 (1.5%) were called active. The sample holds actives, similar compounds and a random draw of the others, so the mix is not that of the screen.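 How the source made its calls: active means mean inhibition across valid replicates above about 55% (limit read from the data); inconclusive means mean below that limit but half or more replicates reach it; inactive means mean below it, under half of replicates reach it.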

Assay: inhibitors of intracellular T. cruzi growth, primary screen, luminescence, NIH3T3 host cells (AID 1885);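 further: signal also drops with host cell toxicity which is not excluded here; 0% = plate median of DMSO wells and 100% = zero luminescence signal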
Settings: T. cruzi beta-gal in NIH3T3, luminescence, 90 h; stronger effect = higher value; concentration not given here
Method in brief: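 assay system = mouse NIH/3T3 fibroblasts infected with β-gal-expressing T. cruzi Tulahuen C4 | input = 5,000 NIH/3T3 host cells per well | buffer or medium = DMEM plus 2% FBS | timing = 3 h host attachment, then at least 90 h co-culture | measured by = GalScreen luminescence, 60 min | evaluation = luminescence reflecting intracellular parasite burden, expressed as percent inhibition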

| Compound | inhibition |
| --- | --- |
| CCCn1c(C2CCCN2c2nc(-c3ccc(OC)cc3)cs2)nc2ccccc21 (stereo unspecified) | -7.75% (inactive) |
| CN1CCN(CC(=O)C23CC4CC(CC(C4)C2)C3)CC1 | 56.4% (active) |
| O=C(c1cc(C(=O)N2CCN(c3ccc(F)cc3)CC2)cc([N+](=O)[O-])c1)N1CCN(c2ccc(F)cc2)CC1 | 45.8% (inactive) |
| CCc1ccccc1NC(=O)CN(c1ccc(OC)cc1OC)S(=O)(=O)c1ccccc1[N+](=O)[O-] | 58.4% (active) |
| Cn1nc([N+](=O)[O-])nc1Sc1ccc(C(C)(C)C)cc1 | 27% (inactive) |
| CC1(c2ccccc2)NC(=O)N(CC(=O)Nc2cc(Cl)ccc2N2CCOCC2)C1=O (stereo unspecified) | 5.62% (inactive) |
| O=C(N/N=C/c1cccc([N+](=O)[O-])c1)c1ccncc1 | -13.8% (inactive) |
| N#CCN(C(=O)COC(=O)C1CC2CCCC(C1)C2=O)c1ccccc1 (stereo unspecified) | -10.6% (inactive) |
| C/C(=N\NC(=O)Cc1ccc(Cl)cc1)c1ccccn1 | 64.9% (active) |
| COc1cccc(OC)c1C(=O)Nc1sc2c(c1C(N)=O)CCCC2 | 9.96% (inactive) |
| Cc1noc(C)c1CSCC(=O)Nc1ccc(Br)cc1Cl | 1.67% (inactive) |
| COc1ccc(C(O)(C2CCCCC2)C(CN2CCCC2)c2ccccc2)cc1 (stereo unspecified) | 2.61% (inactive) |
| CCCCCCCN=C(C)c1ccccc1O | 2.33% (inactive) |
| O=C(NCCCN1CCOCC1)c1ccc(N2CCCC2)c([N+](=O)[O-])c1 | 8.18% (inactive) |
| COC(=O)C1=C[C@@H](C(=O)OC)[C@@H]2C3=C(C(=O)[C@]2(C)NC(=O)c2ccccc2)[C@H](C)n2c(=O)n(C)c(=O)n2[C@@H]3C1 | 11.2% (inactive) |
| CCCCN(C(=O)c1ccc(C)o1)c1c(N)n(CCCC)c(=O)[nH]c1=O | -0.399% (inactive) |
| CC1(c2ccccc2)CC(C)(C)N(C(=O)c2cc([N+](=O)[O-])cc([N+](=O)[O-])c2)c2ccccc21 (stereo unspecified) | 62.7% (active) |
| O=C(c1ccc2nc(N3CCOCC3)sc2c1)N1CCN(c2ccc(Cl)cc2)CC1 | 2.47% (inactive) |
| O=C(Nc1ccc(OC(F)(F)F)cc1)c1ccc2c(c1)no[n+]2[O-] | 34.6% (inactive) |
| Cc1c(Cl)cccc1NC(=S)N(Cc1ccccc1)Cc1cccnc1 | 18.3% (inactive) |
| CN(CC(=O)Nc1ccc(F)cc1)CC(=O)Nc1ccc(Cl)c(S(=O)(=O)N2CCOCC2)c1 | -1.87% (inactive) |
| Cc1cccnc1NC(=O)c1cccc(S(=O)(=O)N2CCN(c3ccc(F)cc3)CC2)c1 | 13.5% (inactive) |
| Cc1csc(NC(=O)c2ccc(C)s2)n1 | -14.9% (inactive) |
| COc1ccc(C(=O)NCC(=O)N/N=C/c2ccc([N+](=O)[O-])o2)cc1OC | -11% (inactive) |
| O=S(=O)(Nc1ccc(O)c2ccccc12)c1ccc(OC(F)(F)F)cc1 | 8.4% (inactive) |
| COc1cccc(CNC(=O)CCC2CCCN(Cc3ccc(OC(F)F)cc3)C2)c1 (stereo unspecified) | 49.4% (inactive) |
